Our source for the IC50 values is ChEMBL document CHEMBL1134702, “Arylalkylidene rhodanine with bulky and hydrophobic functional group as selective HCV NS3 protease inhibitor” (Bioorg Med Chem Lett, 2001).

The target of one assay is Plasminogen (Homo sapiens, UniProt P00747). Briefly: Inhibitory activity against plasmin. The method in brief: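 Fluorogenic casein-substrate protease kit assay using 0.002U plasmin per reaction at 30 °C, stopped within the linear phase of the reaction; IC50 determined.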
Plasminogen, sequence (P00747 97-580 limits assumed): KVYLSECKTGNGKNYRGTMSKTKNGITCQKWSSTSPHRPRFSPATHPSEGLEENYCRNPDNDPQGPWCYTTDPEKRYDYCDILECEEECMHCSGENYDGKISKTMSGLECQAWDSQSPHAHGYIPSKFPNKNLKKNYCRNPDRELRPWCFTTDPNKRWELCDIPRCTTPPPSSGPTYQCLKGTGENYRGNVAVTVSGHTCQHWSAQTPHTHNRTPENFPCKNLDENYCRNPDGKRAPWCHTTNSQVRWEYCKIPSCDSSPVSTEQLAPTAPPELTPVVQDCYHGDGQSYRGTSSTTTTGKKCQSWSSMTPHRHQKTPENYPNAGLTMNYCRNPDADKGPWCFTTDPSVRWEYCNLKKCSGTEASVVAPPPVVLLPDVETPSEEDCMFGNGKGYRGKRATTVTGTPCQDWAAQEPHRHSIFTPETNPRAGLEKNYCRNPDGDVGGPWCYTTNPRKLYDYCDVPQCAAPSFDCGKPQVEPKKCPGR
Plasminogen, sequence (P00747 581-810 limits assumed): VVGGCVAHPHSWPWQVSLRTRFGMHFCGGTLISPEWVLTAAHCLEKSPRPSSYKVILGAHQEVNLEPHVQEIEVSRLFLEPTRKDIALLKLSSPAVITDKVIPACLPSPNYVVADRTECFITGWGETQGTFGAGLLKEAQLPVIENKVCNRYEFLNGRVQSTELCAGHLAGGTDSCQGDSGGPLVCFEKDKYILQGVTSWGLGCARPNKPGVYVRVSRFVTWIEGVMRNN
The target of the next assay is NS3 (Hepatitis C virus, UniProt A3EZJ3). Briefly: Inhibitory activity against hepatitis C virus (HCV) NS3 protease. The arrangement: species or system Hepacivirus hominis. The procedure, abridged:
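His-tagged HCV NS3 fusion expressed in BL21(DE3) E. coli, purified, quantified by densitometry against BSA. Reaction started with GST-bead 5A5B substrate (3 µg); 37 °C, 15 min or <40% conversion. Cleavage read by SDS-PAGE, Coomassie, densitometry; IC50 determined.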

Structures are written as SMILES.

NS3, sequence (A3EZJ3 whole entry, the tested form may be a part): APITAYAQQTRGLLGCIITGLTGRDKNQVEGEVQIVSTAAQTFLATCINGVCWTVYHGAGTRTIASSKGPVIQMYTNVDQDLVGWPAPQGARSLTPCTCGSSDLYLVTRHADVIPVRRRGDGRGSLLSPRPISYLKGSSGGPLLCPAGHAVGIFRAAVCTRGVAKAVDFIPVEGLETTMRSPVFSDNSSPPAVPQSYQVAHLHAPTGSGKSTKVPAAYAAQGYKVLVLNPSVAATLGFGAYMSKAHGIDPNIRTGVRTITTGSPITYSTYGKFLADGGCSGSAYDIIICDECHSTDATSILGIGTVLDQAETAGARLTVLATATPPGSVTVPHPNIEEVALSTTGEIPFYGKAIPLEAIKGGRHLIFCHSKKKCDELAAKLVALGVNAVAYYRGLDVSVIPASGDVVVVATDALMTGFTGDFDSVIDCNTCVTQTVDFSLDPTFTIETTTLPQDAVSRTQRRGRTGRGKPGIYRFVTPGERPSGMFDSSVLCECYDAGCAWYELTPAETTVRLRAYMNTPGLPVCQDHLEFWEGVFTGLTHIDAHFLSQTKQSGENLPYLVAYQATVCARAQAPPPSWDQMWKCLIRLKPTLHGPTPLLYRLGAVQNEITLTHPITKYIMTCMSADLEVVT

In the case of `C/C(=C1/SC(=S)N(CC(=O)O)C1=O)c1ccc(-c2ccccc2)cc1`, the IC50 was 7 µM against Plasminogen and 20 µM on NS3.

Regarding `CCOC(=O)CN1C(=O)/C(=C(\C)c2cccc(NS(=O)(=O)c3ccc(-c4ccc(S(=O)(=O)NCCNC(=O)OC(C)(C)C)cc4)cc3)c2)SC1=S`, the IC50 against Plasminogen is 20 µM; on NS3, 15 µM.

On to `COC(=O)CN1C(=O)/C(=C/c2cc3c(cc2[N+](=O)[O-])OCO3)SC1=S`, for which the results for the IC50 against Plasminogen and against NS3 were < 1 µM and 71 µM, respectively.

In the case of `CCOC(=O)CN1C(=O)/C(=C(\C)c2cccc(OC(=O)N[C@@H](CC(C)C)C(=O)N(CCN(Cc3ccc(C(=O)OC)cc3)Cc3ccc(C(=O)OC)cc3)Cc3ccc(Cl)cc3)c2)SC1=S`, the figures for the concentration for half-maximal inhibition (IC50) against Plasminogen and on NS3 were 20 µM and 16 µM, respectively.

Turning to `C=CCN1C(=O)/C(=C/c2cc3c(cc2[N+](=O)[O-])OCO3)SC1=S`, the IC50 was < 1 µM on Plasminogen and 40 µM against NS3.

Consider `O=C(O)CN1C(=O)/C(=C/c2cc([N+](=O)[O-])ccc2F)SC1=S`, for which the IC50 on Plasminogen is 13 µM; against NS3, 64 µM.
